# Measured values taken from ChEMBL document CHEMBL1154858, “Synthesis, in vitro antibacterial and antifungal evaluations of new alpha-hydroxyphosphonate and new alpha-acetoxyphosphonate derivatives of tetrazolo [1, 5-a] quinoline” (2010).
# Key:
# Format in all cases: functional
# [1] = tested on: Bacillus subtilis; experiment: Antibacterial activity against Bacillus subtilis NCIM 2250 after 48 hrs by agar cup plate method
# Summary of the method: (§1)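 Agar cup plate zone-of-inhibition assay on Mueller Hinton agar, with compounds dissolved in DMF and streptomycin in DMF as the reference. Plates were incubated at 37 ± 0.5 °C for 48 h. Inhibition was scored as the diameter of the growth-free zone around the cup.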
# [2] = tested on: Candida albicans; experiment: Antifungal activity against Candida albicans MTCC 277 after 24 hrs by cup plate method; details: MTCC 277, 24 h
# Summary of the method: (§2)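 Cup-plate MIC on Mueller Hinton agar plates containing the compound at 0 (control), 1, 2, 3, 5, 10, 15, 20, 30 and 40 (unit unclear), with compounds dissolved in DMF. Plates were read after 24 h and incubated further up to 72 h where needed. MIC is the lowest concentration giving no visible macroscopic growth.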
# [3] = tested on: Candida albicans; experiment: Antifungal activity against Candida albicans MTCC 277 after 48 hrs by agar cup plate method
# Summary of the method: (§3)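 Fungal zone-of-inhibition test in Czapek Dox medium by the agar cup method, with compounds dissolved in DMF and griseofulvin in DMF as the reference. Plates were incubated at 28 ± 0.5 °C for 48 h. Activity was taken as the diameter of the zone of inhibited growth around the cup.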
# [4] = tested on: Aspergillus niger; experiment: Antifungal activity against Aspergillus niger NCIM 545 after 48 hrs by agar cup plate method; summary of the method: as §3
# [5] = tested on: Aspergillus niger; experiment: Antifungal activity against Aspergillus niger NCIM 545 after 24 hrs by cup plate method; details: NCIM 545, 24 h; summary of the method: as §2
# [6] = tested on: Escherichia coli; experiment: Antibacterial activity against Escherichia coli ATCC 25922 after 24 hrs by cup plate method; details: ATCC 25922, 24 h; summary of the method: as §2
# [7] = tested on: Bacillus subtilis; experiment: Antibacterial activity against Bacillus subtilis NCIM 2250 after 24 hrs by cup plate method; details: NCIM 2250, 24 h; summary of the method: as §2
# [8] = tested on: Escherichia coli; experiment: Antibacterial activity against Escherichia coli ATCC 25922 after 48 hrs by agar cup plate method; summary of the method: as §1
SMILES,diameter of the inhibition zone (DIZ) [1],MIC [2],diameter of the inhibition zone (DIZ) [3],diameter of the inhibition zone (DIZ) [4],MIC [5],MIC [6],MIC [7],diameter of the inhibition zone (DIZ) [8]
CCOP(=O)(OCC)C(O)c1cc2ccc(C)cc2n2nnnc12 (configuration not stated),13.6 mm,10 µg/mL,13.8 mm,13.2 mm,15 µg/mL,15 µg/mL,10 µg/mL,12 mm
CCOP(=O)(OCC)C(OC(C)=O)c1cc2cc(C)ccc2n2nnnc12 (configuration not stated),12 mm,10 µg/mL,13.1 mm,14.1 mm,10 µg/mL,15 µg/mL,10 µg/mL,11.4 mm
CCOP(=O)(OCC)C(OC(C)=O)c1cc2cccc(C)c2n2nnnc12 (configuration not stated),13.1 mm,10 µg/mL,12.2 mm,12.2 mm,15 µg/mL,10 µg/mL,20 µg/mL,13.4 mm
CCOP(=O)(OCC)C(O)c1cc2ccccc2n2nnnc12 (configuration not stated),12 mm,10 µg/mL,13.6 mm,12.1 mm,15 µg/mL,20 µg/mL,10 µg/mL,13.4 mm
CCOP(=O)(OCC)C(O)c1cc2cc(C)ccc2n2nnnc12 (configuration not stated),15.2 mm,10 µg/mL,13.2 mm,14.2 mm,10 µg/mL,10 µg/mL,10 µg/mL,15 mm
CCOP(=O)(OCC)C(O)c1cc2cccc(CC)c2n2nnnc12 (configuration not stated),14.5 mm,10 µg/mL,13.4 mm,14.2 mm,10 µg/mL,20 µg/mL,10 µg/mL,16.2 mm
CCOP(=O)(OCC)C(OC(C)=O)c1cc2cccc(CC)c2n2nnnc12 (configuration not stated),15.1 mm,10 µg/mL,12.1 mm,13.5 mm,15 µg/mL,10 µg/mL,10 µg/mL,14.2 mm
CCOP(=O)(OCC)C(OC(C)=O)c1cc2ccccc2n2nnnc12 (configuration not stated),11.2 mm,10 µg/mL,14.2 mm,13.4 mm,20 µg/mL,10 µg/mL,15 µg/mL,12.5 mm
COC1=CC(=O)C[C@@H](C)[C@]12Oc1c(Cl)c(OC)cc(OC)c1C2=O [GRISEOFULVIN],,5 µg/mL,16.4 mm,16.5 mm,5 µg/mL,,,
CN[C@@H]1[C@H](O[C@H]2[C@H](O[C@H]3[C@H](O)[C@@H](O)[C@H](N=C(N)N)[C@@H](O)[C@@H]3N=C(N)N)O[C@@H](C)[C@]2(O)C=O)O[C@@H](CO)[C@H](O)[C@H]1O [STREPTOMYCIN],16.4 mm,,,,,5 µg/mL,5 µg/mL,16.2 mm
